# Experimental data from ChEMBL document CHEMBL1156767, “Indol-3-ylcycloalkyl ketones: effects of N1 substituted indole side chain variations on CB(2) cannabinoid receptor activity” (J Med Chem, 2010).
# Tests used:
# [1] = biological target: T1, Cannabinoid receptor 2 (Homo sapiens, UniProt P34972); assay: Displacement of [3H]CP-55940 from human recombinant CB2 receptor expressed in HEK293 cells; type: cell-based; settings: read-out: Ki
# [2] = biological target: T2, Cannabinoid receptor 1 (Homo sapiens, UniProt P21554); assay: Displacement of [3H]CP-55940 from human recombinant CB1 receptor expressed in CHO cells; type: cell-based
# T2 sequence (P21554 whole entry): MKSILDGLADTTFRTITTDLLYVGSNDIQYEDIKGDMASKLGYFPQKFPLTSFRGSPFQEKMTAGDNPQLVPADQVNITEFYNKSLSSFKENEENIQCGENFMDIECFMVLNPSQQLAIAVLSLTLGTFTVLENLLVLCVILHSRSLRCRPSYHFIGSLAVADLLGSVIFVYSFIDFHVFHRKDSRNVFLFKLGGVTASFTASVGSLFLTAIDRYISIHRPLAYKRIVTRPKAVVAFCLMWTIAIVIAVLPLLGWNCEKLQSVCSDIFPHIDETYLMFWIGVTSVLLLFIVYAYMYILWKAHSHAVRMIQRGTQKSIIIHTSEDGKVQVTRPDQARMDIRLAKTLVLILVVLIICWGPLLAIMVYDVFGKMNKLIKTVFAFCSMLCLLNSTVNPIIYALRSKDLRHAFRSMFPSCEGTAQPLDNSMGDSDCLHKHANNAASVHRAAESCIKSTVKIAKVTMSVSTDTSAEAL
# [3] = species on record: Homo sapiens; assay: Selectivity ratio of Ki for human recombinant CB1 receptor to Ki for human recombinant CB2 receptor
# Summary of the method: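 Membranes were from HEK cells stably expressing human CB2 and CHO cells stably expressing human CB1. Competition was run against 0.5 nM [3H]CP-55,940 in 50 mM Tris-HCl pH 7.4, 2.5 mM EDTA, 5 mM MgCl2, 0.05% fatty-acid-free BSA, for 90 min at 30 °C, then filtered. Nonspecific binding was set with 10 μM unlabeled CP-55,940. Ki came from one-site fits. Mean ± SEM, ≥3 experiments in duplicate.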
# [4] = biological target: T1, Cannabinoid receptor 2; assay: Agonist activity at human recombinant CB2 receptor expressed in HEK293 cells coexpressing Galphaq/o5 assessed as calcium mobilization by FLIPR assay; type: functional, cell-based
# Summary of the method: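 HEK cells stably coexpressing human CB2 and chimeric Gαq/o5 were seeded at 75 000 cells/well the day before and loaded with no-wash calcium dye. Mean ± SEM, ≥3 experiments in duplicate.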
# [5] = biological target: T1, Cannabinoid receptor 2; assay: Agonist activity at human recombinant CB2 receptor expressed in HEK293 cells coexpressing Galphaq/o5 assessed as calcium mobilization by FLIPR assay relative to CP-55940; type: functional, cell-based
# Summary of the method: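 HEK cells stably coexpressing human CB2 and chimeric Gαq/o5 were seeded at 75 000 cells/well the day before and loaded with no-wash calcium dye. […] Mean ± SEM, ≥3 experiments in duplicate.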
# [6] = biological target: T2, Cannabinoid receptor 1; assay: Agonist activity at human recombinant CB1 receptor expressed in CHO cells assessed as inhibition of forskolin-induced cAMP production; type: functional, cell-based
# [7] = biological target: T1, Cannabinoid receptor 2; assay: Agonist activity at human recombinant CB2 receptor expressed in HEK293 cells assessed as inhibition of forskolin-induced cAMP production; type: functional, cell-based
# [8] = biological target: T1, Cannabinoid receptor 2; assay: Agonist activity at human recombinant CB2 receptor expressed in HEK293 cells assessed as inhibition of forskolin-induced cAMP production relative to CP-55940; type: functional, cell-based; parameters: scale not given: the % may be the effect or the level left
# Summary of the method: (§1)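 Cyclase assay on cell suspensions (HitHunter cAMP kit): varying test ligand concentrations or CP-55,940 positive control incubated 20 min at 37 °C with a fixed forskolin concentration (lower for rat CB2 than for human CB2 and rat CB1) in D-PBS with 0.01% BSA. Lysis buffer was then added and luminescence read. Response is given as percent of the CP-55,940 response.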
# [9] = biological target: T3, Cannabinoid receptor 2 (Rattus norvegicus, UniProt Q9QZN9); assay: Agonist activity at rat CB2 receptor assessed as inhibition of forskolin-induced cAMP production by cell based assay; type: functional
# T3 sequence (Q9QZN9 whole entry): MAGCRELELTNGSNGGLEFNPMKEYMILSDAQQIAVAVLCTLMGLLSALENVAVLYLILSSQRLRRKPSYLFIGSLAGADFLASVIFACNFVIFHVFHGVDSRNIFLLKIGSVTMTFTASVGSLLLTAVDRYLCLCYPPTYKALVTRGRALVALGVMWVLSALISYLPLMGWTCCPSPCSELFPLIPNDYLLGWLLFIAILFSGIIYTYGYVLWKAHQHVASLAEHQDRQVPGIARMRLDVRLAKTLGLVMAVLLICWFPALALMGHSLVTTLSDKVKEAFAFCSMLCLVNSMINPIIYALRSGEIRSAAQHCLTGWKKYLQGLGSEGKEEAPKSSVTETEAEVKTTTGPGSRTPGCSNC
# [10] = biological target: T4, Cannabinoid receptor 2 (Rattus norvegicus) (UniProt Q9QZN9); assay: Agonist activity at rat CB2 receptor assessed as inhibition of forskolin-induced cAMP production by cell based assay relative to CP-55940; type: functional; parameters: concentration or dose not given beside the values; summary of the method: as §1
# T4 sequence (whole entry): T3 sequence (Q9QZN9 whole entry)
# [11] = biological target: Cannabinoid receptor 1 (Rattus norvegicus) (UniProt P20272); assay: Agonist activity at rat CB1 receptor assessed as inhibition of forskolin-induced cAMP production by cell based assay relative to CP-55940; type: functional; parameters: scale not given: the % may be the effect or the level left; summary of the method: as §1
# Cannabinoid receptor 1 (Rattus norvegicus), sequence (P20272 whole entry): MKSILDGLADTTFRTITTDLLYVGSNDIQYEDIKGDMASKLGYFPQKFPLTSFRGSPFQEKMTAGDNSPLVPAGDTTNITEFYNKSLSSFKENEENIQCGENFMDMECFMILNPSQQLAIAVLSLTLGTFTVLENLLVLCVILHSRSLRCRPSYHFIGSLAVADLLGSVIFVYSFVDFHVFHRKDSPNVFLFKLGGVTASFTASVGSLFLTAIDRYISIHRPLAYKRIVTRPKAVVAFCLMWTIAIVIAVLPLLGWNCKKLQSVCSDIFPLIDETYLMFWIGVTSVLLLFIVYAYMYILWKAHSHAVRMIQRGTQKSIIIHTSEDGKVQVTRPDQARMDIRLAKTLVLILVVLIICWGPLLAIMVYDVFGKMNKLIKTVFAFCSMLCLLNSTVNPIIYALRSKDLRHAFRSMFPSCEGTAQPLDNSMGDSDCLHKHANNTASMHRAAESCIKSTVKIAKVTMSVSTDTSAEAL
# [12] = biological target: Cannabinoid receptor 1 (Rattus norvegicus, UniProt P20272); assay: Agonist activity at rat CB1 receptor assessed as inhibition of forskolin-induced cAMP production by cell based assay; type: functional
# Cannabinoid receptor 1 (Rattus norvegicus, UniProt P20272), sequence (P20272 whole entry): as above
# T1 sequence (P34972 whole entry): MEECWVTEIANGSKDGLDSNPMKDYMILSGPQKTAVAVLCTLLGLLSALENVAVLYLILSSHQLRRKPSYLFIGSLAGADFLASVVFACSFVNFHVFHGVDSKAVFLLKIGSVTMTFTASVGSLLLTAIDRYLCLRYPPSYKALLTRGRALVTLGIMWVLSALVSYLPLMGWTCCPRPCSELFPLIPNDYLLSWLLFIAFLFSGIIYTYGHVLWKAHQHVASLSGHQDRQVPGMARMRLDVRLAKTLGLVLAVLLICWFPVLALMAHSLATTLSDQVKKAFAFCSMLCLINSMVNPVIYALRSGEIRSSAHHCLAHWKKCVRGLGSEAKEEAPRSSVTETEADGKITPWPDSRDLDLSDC
SMILES,Ki [1] [nM],Ki ([2]; read-out: Ki) [nM],Ratio Ki [3],EC50 [4] [nM],Activity [5] [%],EC50 [6] [nM],EC50 [7] [nM],Activity [8] [%],EC50 [9] [nM],Activity [10] [%],Activity [11] [%],Ki ([2]; read-out: pKi (converted)) [nM],EC50 [12] [nM]
CC1(C)C(C(=O)c2cn(CCN3CCOC3=O)c3ccccc23)C1(C)C,0.18,350,1940,2,81,3590,0.97,114,0.07,99,,,
CN(C)CCn1cc(C(=O)C2C(C)(C)C2(C)C)c2ccccc21,1.9,> 10000,> 5260,35,105,,,,,,,,
Cc1ncsc1CCn1cc(C(=O)C2C(C)(C)C2(C)C)c2ccccc21,18,2000,111,49,49,,,,,,,,
Cc1c(C(=O)c2cccc3ccccc23)c2cccc3c2n1[C@H](CN1CCOCC1)CO3,,,,,,,,,,46,108,,
O=C(c1cn(CC2CCOCC2)c2ccccc12)[C@@H]1CC12CCCCC2,2.6,62,24,14,86,,,,,,,,
CN1CCCCC1Cn1cc(C(=O)C2C(C)(C)C2(C)C)c2ccccc21 (stereo not drawn),0.48,5.5,11,628,48,,,,,,,,
CC1(C(=O)c2cn(CC3CCOCC3)c3ccccc23)CC(F)(F)C1(F)F (stereo not drawn),47,1450,31,197,46,,,,,,,,
CC1(C)C(C(=O)c2cn(CCCCO)c3ccccc23)C1(C)C,2.2,> 5600,> 2500,8,105,1880,2.1,100,4.4,104,113,> 5620,2080
CC1(C)C(C(=O)c2cn(C[C@@H]3CCCO3)c3ccccc23)C1(C)C,3.3,220,67,14,117,,,,,,,,
O=C(c1cn(CCN2CCOCC2)c2ccccc12)C1CCCCC1,138,1630,12,86,44,,,,,,,,
CC1(C)C(C(=O)c2cn(C[C@H]3CCCO3)c3ccccc23)C1(C)C,3.8,720,189,11,99,,,,,,,,
CC1(C)C(C(=O)c2cn(CC3CCOCC3)c3ccccc23)C1(C)C,,,,,,,2.7,103,0.17,93,91,,
CC1(C)C(C(=O)c2cn(CCO)c3ccccc23)C1(C)C,56,> 10000,> 179,440,85,,,,,,,,
O=C(c1cn(CCN2CCOCC2)c2ccccc12)C1CCCCCC1,11,362,33,31,48,,,,,,,,
COC(=O)CCn1cc(C(=O)C2C(C)(C)C2(C)C)c2ccccc21,2.9,1830,631,17,109,,,,,,,,
O=C(c1cn(CC2CCOCC2)c2ccccc12)C12CC3CC(CC1C3)C2,2.1,73,35,7,93,,,,,,,,
CC1(C)C(C(=O)c2cn(CCN3CCCCC3)c3ccccc23)C1(C)C,2.3,556,242,56,93,,,,,,,,
COCCn1cc(C(=O)C2C(C)(C)C2(C)C)c2ccccc21,3.1,710,229,14,117,,,,,,,,
O=C(c1cn(CCN2CCOCC2)c2ccccc12)[C@@H]1CC12CCCCC2,35,3060,87,42,50,,,,,,,,
CCCCCn1cc(C(=O)C2C(C)(C)C2(C)C)c2ccccc21,1.8,150,83,29,93,,,,,,,,
CC1(C)C(C(=O)c2cn(CCN3CCOCC3)c3ccccc23)C1(C)C,4.6,,,16,,,0.52,78,1.6,70,97,,248
CC1(C)C(C(=O)c2cn(CCCC(F)(F)F)c3ccccc23)C1(C)C,0.09,15,167,6,104,,,,,,,,
CC1(C)C(C(=O)c2cn(CCn3cccc3)c3ccccc23)C1(C)C,1.8,310,172,54,97,,,,,,,,
O=C(c1cn(CCN2CCOCC2)c2ccccc12)C12CC3CC(CC1C3)C2,23,> 10000,> 435,68,66,,,,,,,,
CCCn1cc(C(=O)C2C(C)(C)C2(C)C)c2ccccc21,9.2,4300,467,36,114,,,,,,,,
CSCCCCn1cc(C(=O)C2C(C)(C)C2(C)C)c2ccccc21,0.4,39,98,22,74,,,,,,,,
CC1(C)C(C(=O)c2cn(CCc3ccccn3)c3ccccc23)C1(C)C,68,1900,28,542,59,,,,,,,,
CC1(C)C(C(=O)c2cn(CCN3CCCCCC3)c3ccccc23)C1(C)C,26,790,30,1020,49,,,,,,,,
